{"source": "ChEMBL document CHEMBL1151890", "about": "“Synthesis and SAR of amino acid-derived heterocyclic progesterone receptor full and partial agonists” (Bioorg Med Chem Lett, 2009)", "assay_type_in_all_cases": "ADME, organism-based", "key": {"[1]": {"experiment": "Cmax in rat at 2 mg/kg, po", "design": "dose 2 mg/kg, route oral", "conditions": "in vivo", "in_short": "(§1)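 Rats were dosed both intravenously and orally, at 1.1 or 1.2 mg/kg iv and 2.0 or 2.3 mg/kg po. Plasma parameters were derived from these dosings. Values are means of three experiments with standard deviation.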"}, "[2]": {"experiment": "AUC (0 to t) in rat at 2 mg/kg, po", "design": "dose 2 mg/kg, route oral", "conditions": "plasma", "in_short": "as §1"}, "[3]": {"experiment": "Half life in rat at 2 mg/kg, po", "design": "dose 2 mg/kg, route oral", "conditions": "in vivo", "in_short": "as §1"}, "[4]": {"experiment": "Oral bioavailability in rat at 2 mg/kg", "conditions": "in vivo", "in_short": "as §1"}}}
{"smiles": "CC(C)CC(c1nnnn1C)N(CC(C)C)c1ccc(C#N)c(Cl)c1", "note": "(centres undefined)", "values": [{"measurement": "Cmax", "setting": "[1]", "result": 146, "unit": "ng/mL"}, {"measurement": "AUC(0-t)", "setting": "[2]", "result": 572, "unit": "ng·h/mL"}, {"measurement": "half-life", "setting": "[3]", "result": 8.9, "unit": "h"}, {"measurement": "bioavailability", "setting": "[4]", "result": 100, "unit": "%"}]}
